Laboratory results: ChEMBL document CHEMBL4706662, “Design and Evaluation of Peptide Dual-Agonists of GLP-1 and NPY2 Receptors for Glucoregulation and Weight Loss with Mitigated Nausea and Emesis” (J Med Chem, 2021)
Active and inactive are the calls of the source. No cut-off for these calls is given here. Square brackets hold non-standard residues; d marks the D form. Peptide text beside a SMILES is read from it. ξ: configuration not given here. ξF = NC(Cc1ccccc1)C(=O)O

Legend:
[1] = molecular target: T1, Neuropeptide Y receptor type 2 (Homo sapiens, UniProt P49146); assay: Agonist activity at human NPY2R expressed in HEK293 cells assessed as inhibition of adenosine-induced stimulation of cAMP accumulation by FRET assay; type: functional, cell-based
T1 sequence (P49146 whole entry): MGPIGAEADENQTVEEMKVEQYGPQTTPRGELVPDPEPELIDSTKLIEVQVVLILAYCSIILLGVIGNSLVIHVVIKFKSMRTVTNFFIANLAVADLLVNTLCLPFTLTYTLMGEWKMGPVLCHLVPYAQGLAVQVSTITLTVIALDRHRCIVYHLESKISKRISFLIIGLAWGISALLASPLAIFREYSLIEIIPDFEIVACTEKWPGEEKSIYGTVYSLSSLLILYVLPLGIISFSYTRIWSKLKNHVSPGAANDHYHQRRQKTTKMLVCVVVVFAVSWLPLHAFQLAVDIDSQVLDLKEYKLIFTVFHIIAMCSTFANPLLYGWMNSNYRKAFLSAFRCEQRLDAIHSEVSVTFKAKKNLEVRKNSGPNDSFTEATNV

[2] = molecular target: Glucagon receptor (Rattus norvegicus, UniProt P30082); assay: Agonist activity at rat glucagon receptor expressed in HEK293 cells assessed as stimulation of cAMP accumulation by FRET assay; type: functional, cell-based
Sequence of Glucagon receptor (P30082 whole entry): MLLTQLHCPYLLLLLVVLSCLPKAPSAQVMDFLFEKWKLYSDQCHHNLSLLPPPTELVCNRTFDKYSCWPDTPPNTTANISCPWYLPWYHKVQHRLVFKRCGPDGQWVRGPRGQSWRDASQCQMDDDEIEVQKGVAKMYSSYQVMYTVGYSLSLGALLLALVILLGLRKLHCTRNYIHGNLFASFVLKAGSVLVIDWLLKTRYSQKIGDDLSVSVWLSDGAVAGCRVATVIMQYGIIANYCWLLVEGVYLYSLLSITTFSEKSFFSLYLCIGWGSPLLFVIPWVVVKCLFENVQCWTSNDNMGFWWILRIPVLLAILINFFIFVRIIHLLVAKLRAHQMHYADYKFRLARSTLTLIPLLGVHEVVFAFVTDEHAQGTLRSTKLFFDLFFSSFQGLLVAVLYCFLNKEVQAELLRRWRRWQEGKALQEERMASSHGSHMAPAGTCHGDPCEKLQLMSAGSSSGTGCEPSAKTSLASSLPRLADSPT

[3] = molecular target: T2, Glucagon-like peptide 1 receptor (Homo sapiens, UniProt P43220); assay: Agonist activity at human GLP-1R expressed in HEK293 cells assessed as stimulation of cAMP accumulation by FRET assay; type: functional, cell-based
T2 sequence (P43220 whole entry): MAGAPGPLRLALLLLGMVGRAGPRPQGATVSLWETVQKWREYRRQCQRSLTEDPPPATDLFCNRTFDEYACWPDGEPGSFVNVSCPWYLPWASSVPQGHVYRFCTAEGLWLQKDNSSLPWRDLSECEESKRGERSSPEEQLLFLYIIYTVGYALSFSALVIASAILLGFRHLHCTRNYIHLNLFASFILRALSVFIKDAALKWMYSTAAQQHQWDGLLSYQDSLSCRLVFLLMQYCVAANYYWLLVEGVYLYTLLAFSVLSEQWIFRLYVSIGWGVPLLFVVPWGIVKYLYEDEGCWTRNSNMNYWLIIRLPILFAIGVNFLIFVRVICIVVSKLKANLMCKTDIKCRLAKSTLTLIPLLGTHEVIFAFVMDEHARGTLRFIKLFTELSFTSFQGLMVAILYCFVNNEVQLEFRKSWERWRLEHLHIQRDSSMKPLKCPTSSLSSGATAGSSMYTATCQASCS

[4] = molecular target: T2, Glucagon-like peptide 1 receptor; assay: Displacement of GLP-1-red from human GLP-1R expressed in CHO-K1 cells by fluorescent competitive binding assay; type: cell-based
[5] = molecular target: T3, Neuropeptide Y receptor type 2 (Homo sapiens) (UniProt P49146); assay: Agonist activity at human NPY2R expressed in HEK293 cells assessed as inhibition of adenosine-induced stimulation of cAMP accumulation in presence of NPY2-R antagonist […] by FRET assay; type: functional, cell-based
T3 sequence (whole entry): T1 sequence (P49146 whole entry)

[6] = test system: Suncus murinus; assay: Improvement in glucose clearance in musk shrew assessed as increase in plasma glucose clearing rate at 10 nmol/kg, ip measured 20 to 60 mins following glucose administration by IPGTT method; type: functional, organism-based; conditions: time 20-60 min
In short: (§1)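 Male musk shrews (~8 months, 60–65 g, n = 9), within-subject counterbalanced. Baseline tail glucose by glucometer, then IP drug or saline (1 mL/100 g); 30 min later IP glucose 2 g/kg, glucose read at 20, 40, 60 and 120 min.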

[7] = test system: Pancreatic islet; assay: Stimulation of glucose stimulated insulin secretion in rat pancreatic islets at 50 nM in presence of 10 mM glucose incubated for 60 mins; type: functional, tissue-based
[8] = molecular target: T2, Glucagon-like peptide 1 receptor; assay: Agonist activity at human GLP-1R expressed in HEK293 cells assessed as stimulation of cAMP accumulation in presence of GLP-1R antagonist exendin9-39 by FRET assay; type: functional, cell-based
In short: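 HEK293 cells stably expressing human GLP-1R, transduced with H188 cAMP FRET reporter (16 h, MOI 25), read in SES (pH 7.4, 11 mM glucose, 0.1% BSA). Antagonist Ex(9–39) added 20 min before agonist. Excitation 435 nm; 485/535 emission ratio baseline-normalized, read in real time. Triplicate independent runs; EC50 by nonlinear regression of peak FRET values.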

[9] = Half life in Sprague-Dawley rat liver microsomes at 30 uM in presence of NADPH by HPLC analysis; type: ADME, Microsome
[10] = test system: Rattus norvegicus; assay: Effect on glucose clearance in Sprague-Dawley rat model of DIO at 10 nmol/kg dosed daily for 5 days; type: functional, organism-based; conditions: time 5.0 day
[11] = test system: Rattus norvegicus; assay: Suppression of body weight in Sprague-Dawley rat model of DIO at 10 nmol/kg dosed daily for 5 days; type: functional; conditions: time 5 day
[12] = Toxicity in lean Sprague-Dawley rat assessed as induction at 0.3 to 60 nmol/kg dosed daily for 2 days by kaolin consumption assay; conditions: in vivo, 48 h
[13] = molecular target: T4, Glucagon-like peptide 1 receptor (Rattus norvegicus, UniProt P32301); assay: Agonist activity at rat GLP-1R expressed in HEK293 cells assessed as stimulation of cAMP accumulation by FRET assay; type: functional, cell-based
T4 sequence (P32301 whole entry): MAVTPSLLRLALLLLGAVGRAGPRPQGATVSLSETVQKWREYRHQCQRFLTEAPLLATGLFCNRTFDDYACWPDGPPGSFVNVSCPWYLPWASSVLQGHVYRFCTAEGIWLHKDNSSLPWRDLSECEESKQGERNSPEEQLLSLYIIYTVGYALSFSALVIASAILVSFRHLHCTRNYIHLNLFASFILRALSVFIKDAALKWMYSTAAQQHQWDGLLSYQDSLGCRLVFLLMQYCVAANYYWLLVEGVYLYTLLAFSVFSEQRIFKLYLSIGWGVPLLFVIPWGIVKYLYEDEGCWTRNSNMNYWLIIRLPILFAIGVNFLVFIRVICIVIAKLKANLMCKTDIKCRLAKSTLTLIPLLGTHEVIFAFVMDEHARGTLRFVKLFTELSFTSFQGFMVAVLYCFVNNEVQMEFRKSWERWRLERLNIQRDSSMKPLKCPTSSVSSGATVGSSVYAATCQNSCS

[14] = test system: Rattus norvegicus; assay: Suppression of food intake in Sprague-Dawley rat model of DIO at 10 nmol/kg dosed daily for 5 days; type: functional, organism-based; conditions: time 5.0 day
[15] = test system: Rattus norvegicus; assay: Suppression of blood glucose level in prediabetic Sprague-Dawley rat model of DIO assessed as reduction in post-dextrose bolus blood glucose at 10 nmol/kg dosed daily for 5 days by IPGTT method; type: functional, organism-based; conditions: time 5.0 day
[16] = test system: Pancreatic islet; assay: Stimulation of glucose stimulated insulin secretion in rat pancreatic islets at 50 nM in presence of 3 mM glucose incubated for 60 mins; type: functional, tissue-based
[17] = molecular target: T5, Neuropeptide Y receptor type 1 (Homo sapiens, UniProt P25929); assay: Agonist activity at human NPY1R expressed in HEK293 cells assessed as inhibition of adenosine-induced stimulation of cAMP accumulation by FRET assay; type: functional, cell-based
T5 sequence (P25929 whole entry): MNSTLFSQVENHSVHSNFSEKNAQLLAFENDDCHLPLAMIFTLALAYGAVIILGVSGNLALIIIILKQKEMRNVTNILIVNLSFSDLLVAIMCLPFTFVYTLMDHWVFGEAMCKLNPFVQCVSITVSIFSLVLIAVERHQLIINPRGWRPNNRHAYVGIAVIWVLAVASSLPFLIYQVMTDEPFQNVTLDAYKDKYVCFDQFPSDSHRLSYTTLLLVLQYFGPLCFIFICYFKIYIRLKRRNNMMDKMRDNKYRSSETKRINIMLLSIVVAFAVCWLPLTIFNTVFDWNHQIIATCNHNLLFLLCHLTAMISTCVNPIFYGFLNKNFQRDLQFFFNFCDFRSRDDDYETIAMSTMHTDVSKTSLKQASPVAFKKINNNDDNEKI

[18] = Toxicity in musk shrew assessed as induction of emesis at 10 to 60 nmol/kg, ip measured after 120 mins; type: organism-based; conditions: suncus murinus, in vivo, 2 h, dose 10-60 nmol/kg
[19] = test system: Rattus norvegicus; assay: Suppression of cumulative food intake in lean Sprague-Dawley rat at 10 to 20 nmol/kg dosed daily for 2 days relative to control; type: functional; conditions: dose 10-20 nmol/kg, time 2 day
[20] = test system: Suncus murinus; assay: Improvement in glucose clearance in musk shrew at 10 nmol/kg, ip measured 20 to 60 mins following glucose administration by IPGTT method; type: functional, organism-based; conditions: time 20-60 min; in short: as §1
[21] = test system: Rattus norvegicus; assay: Suppression of fasting blood glucose in Sprague-Dawley rat model of DIO at 10 nmol/kg dosed daily for 5 days; type: functional, organism-based; conditions: time 5.0 day
[22] = test system: Rattus norvegicus; assay: Suppression of cumulative food intake in lean Sprague-Dawley rat at 0.3 to 60 nmol/kg dosed daily for 2 days; type: functional, organism-based; conditions: dose 0.3-60 nmol/kg, time 2.0 day
[23] = Intrinsic clearance in Sprague-Dawley rat liver microsomes at 30 uM in presence of NADPH by HPLC analysis; type: ADME, Microsome

CC[C@H](C)[C@H](NC(=O)C(Cc1ccccc1)NC(=O)[C@H](CC(C)C)NC(=O)[C@H](CCCNC(=N)N)NC(=O)[C@@H](NC(=O)[C@H](C)NC(=O)[C@H](CCC(=O)O)NC(=O)[C@H](CCC(=O)O)NC(=O)[C@H](CCC(=O)O)NC(=O)[C@H](CCSC)NC(=O)[C@H](CCC(N)=O)NC(=O)[C@H](CCCCN)NC(=O)[C@H](CO)NC(=O)[C@H](CC(C)C)NC(=O)[C@H](CC(=O)O)NC(=O)[C@H](CO)NC(=O)[C@@H](NC(=O)[C@H](Cc1ccccc1)NC(=O)[C@@H](NC(=O)CNC(=O)[C@H](CCC(N)=O)NC(=O)[C@H](CO)NC(=O)[C@@H](N)Cc1cnc[nH]1)[C@@H](C)O)[C@@H](C)O)C(C)C)C(=O)N[C@@H](CCC(=O)O)C(=O)N[C@@H](Cc1c[nH]c2ccccc12)C(=O)N[C@@H](CC(C)C)C(=O)N[C@@H](CCCCN)C(=O)N[C@@H](CC(N)=O)C(=O)N[C@@H](CCCNC(=N)N)C(=O)N[C@@H](Cc1cnc[nH]1)C(=O)N[C@@H](Cc1ccc(O)cc1)C(=O)N[C@@H](CC(C)C)C(=O)N[C@@H](CC(N)=O)C(=O)N[C@@H](CC(C)C)C(=O)N[C@H](C(=O)N[C@H](C(=O)N[C@@H](CCCNC(=N)N)C(=O)N[C@@H](CCC(N)=O)C(=O)N[C@@H](CCCNC(=N)N)C(=O)N[C@@H](Cc1ccc(O)cc1)C(=O)O)[C@@H](C)O)C(C)C (some centres undefined) (H-HSQGTFTSDLSKQMEEEAVRL[ξF]IEWLKNRHYLNLVTRQRY-OH)
IC50 [1]: 61 nM
EC50 [2]: > 3000 nM
EC50 [3]: 0.533 nM
IC50 [4]: 321 nM

H-H[dS]QGTFTSDLSKYLEEEAVREFIAWLKNGGPSRHYLNLVTRQRY-NH2
Activity [5]: inactive
Activity [6]: Active
Activity [7]: Active
Activity [8]: inactive
half-life at 30 µM [9]: 2.27 h
Activity [10]: Active
Activity [11]: 5%
Activity [12]: Non-Toxic
EC50 [13]: 0.48 nM
Activity [14]: Active
IC50 [1]: 10 nM
Activity [15]: Active
EC50 [2]: > 3000 nM
Activity [16]: inactive
IC50 [17]: 27 nM
Activity [18]: Non-Toxic
EC50 [3]: 0.33 nM
Activity [19]: 71.4%
IC50 [4]: 113 nM
Activity [20]: Active
Activity [21]: Active
Activity [22]: Dose-dependent effect
microsomal CLint at 30 µM [23]: 32.5 µL/min/mg

CC[C@H](C)[C@H](NC(=O)C(Cc1ccccc1)NC(=O)[C@H](CC(C)C)NC(=O)[C@H](CCCNC(=N)N)NC(=O)[C@@H](NC(=O)[C@H](C)NC(=O)[C@H](CCC(=O)O)NC(=O)[C@H](CCC(=O)O)NC(=O)[C@H](CCC(=O)O)NC(=O)[C@H](CCSC)NC(=O)[C@H](CCC(N)=O)NC(=O)[C@H](CCCCN)NC(=O)[C@H](CO)NC(=O)[C@H](CC(C)C)NC(=O)[C@H](CC(=O)O)NC(=O)[C@H](CO)NC(=O)[C@@H](NC(=O)[C@H](Cc1ccccc1)NC(=O)[C@@H](NC(=O)CNC(=O)[C@H](CCC(N)=O)NC(=O)[C@H](CO)NC(=O)[C@@H](N)Cc1cnc[nH]1)[C@@H](C)O)[C@@H](C)O)C(C)C)C(=O)N[C@@H](CCC(=O)O)C(=O)N[C@@H](Cc1c[nH]c2ccccc12)C(=O)N[C@@H](CC(C)C)C(=O)N[C@@H](CCCCN)C(=O)N[C@@H](CC(N)=O)C(=O)NCC(=O)NCC(=O)N1CCC[C@@H]1C(=O)N[C@@H](CO)C(=O)N[C@@H](CCCNC(=N)N)C(=O)N[C@@H](Cc1cnc[nH]1)C(=O)N[C@@H](Cc1ccc(O)cc1)C(=O)N[C@@H](CC(C)C)C(=O)N[C@@H](CC(N)=O)C(=O)N[C@@H](CC(C)C)C(=O)N[C@H](C(=O)N[C@H](C(=O)N[C@@H](CCCNC(=N)N)C(=O)N[C@@H](CCC(N)=O)C(=O)N[C@@H](CCCNC(=N)N)C(=O)N[C@@H](Cc1ccc(O)cc1)C(=O)O)[C@@H](C)O)C(C)C (some centres undefined)
EC50 ([13]; hek293): 0.12 nM
IC50 ([1]; hek293): 32 nM
EC50 ([2]; hek293): 30 nM
EC50 ([3]; hek293): 0.24 nM
IC50 ([4]; cho-k1): 27.5 nM

H-HSQGTFTSDLSKQMEEEAVRLFIEWLKNRYYASLRRHYLNLVTRQRY-NH2
EC50 [2]: > 3000 nM
IC50 [17]: 82 nM
IC50 [4]: > 1000 nM

H-HSQGTFTSDLSKQMEEWAVRLFIEWLKNGGPSRYYASLRRHYLNLVTRQRY-NH2
IC50 [1]: 25 nM
EC50 [2]: > 3000 nM
EC50 [3]: 2.3 nM
IC50 [4]: > 1000 nM
